In ChEMBL document CHEMBL1145792, “Structure-activity relationships for 4-nitrobenzyl carbamates of 5-aminobenz[e]indoline minor groove alkylating agents as prodrugs for GDEPT in conjunction with E. coli nitroreductase” (J Med Chem, 2003):

Columns and labels:
[1] = system: Ovarian cancer cell line; assay: Ratio of cytotoxicity in a non-NTR-expressing SKOV compared to that in NTR-expressing SKOV.; format: functional, Homo sapiens
Method in brief: (§1)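 Parental and stably NTR-transfected partner lines (V79puro/V79-NTRpuro, EMT6/EMT6-NTRpuro, WiDr/WiDr-NTRneo, SKOV3/SKOV-NTRneo) tested in parallel. Aerobic sulforhodamine B growth inhibition after an 18 h exposure, read 4–5 days later. Ratio is the NTR-ve IC50 over the NTR+ve IC50, calculated within each experiment.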

[2] = system: WiDr; assay: Ratio of cytotoxicity in a non-NTR-expressing WiDr compared to that in NTR-expressing WiDr.; format: functional, Homo sapiens; method in brief: as §1
[3] = system: Mammary carcinoma cell line; assay: Cytotoxicity in non-NTR-expressing mouse mammary carcinoma cell line (EMT6).; format: functional, cell-based
[4] = system: Mammary carcinoma cell line; assay: Ratio of cytotoxicity in non-NTR-expressing EMT6 compared to that in NTR-expressing EMT6.; format: functional, Mus musculus; method in brief: as §1
[5] = Partition coefficient (logP); format: physicochemical; details: octanol/water
Method in brief: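 logP was calculated with prediction software, not measured.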

[6] = system: V79; assay: Ratio of cytotoxicity activity in a non-NTR-expressing V79 compared to that in NTR-expressing V79.; format: functional; method in brief: as §1
[7] = system: Ovarian cancer cell line; assay: Cytotoxicity in non-NTR-expressing human ovarian carcinoma cell line (SKOV).; format: functional, cell-based
[8] = LogD value was determined; format: physicochemical; details: octanol/water
[9] = system: V79; assay: Cytotoxicity in non-NTR-expressing Chinese hamster fibroblast (V79).; format: functional, cell-based; details: Cricetulus griseus
[10] = system: WiDr; assay: Cytotoxicity in non-NTR-expressing human colon carcinoma cell line (WiDr).; format: functional, cell-based

Row | SMILES | Ratio [1] | Ratio [2] | IC50 [3] [nM] | Ratio [4] | logP ([5]; read-out: logP) | Ratio [6] | IC50 [7] [nM] | logD [8] | IC50 [9] [nM] | IC50 [10] [nM] | logP [5]
1 | NC(=O)c1cc(N(CCBr)CCBr)c([N+](=O)[O-])cc1[N+](=O)[O-] | 211 | 174 | 54000 | 1380 | 2.68 | 302 | 58000 |  |  |  | 
2 | COc1cc2cc(C(=O)N3CC(CCl)c4c3cc(NC(=O)OCc3ccc([N+](=O)[O-])cc3OCCCN3CCOCC3)c3ccccc43)[nH]c2c(OC)c1OC (stereo not drawn) | 6.5 | 9 | 24 | 6 | 4.55 | 2.6 | 88 | 4.06 | 20 | 98 | 
3 | COc1cc([N+](=O)[O-])ccc1COC(=O)Nc1ccc(COC(=O)Nc2cc3c(c4ccccc24)C(CCl)CN3C(=O)c2cc3cc(OC)c(OC)c(OC)c3[nH]2)cc1 (stereo not drawn) | 0.7 | 1.8 | 63 | 1.8 | 6.09 | 1.03 | 223 |  | 54 | 295 | 
4 | COc1cc2cc(C(=O)N3CC(CCl)c4c3cc(NC(=O)OCc3ccc([N+](=O)[O-])cc3OCCCN(C)C)c3ccccc43)[nH]c2c(OC)c1OC (stereo not drawn) | 3.6 | 3.8 | 74 | 3.4 | 4.95 | 1.45 | 189 | 2.74 | 45 | 269 | 
5 | COc1cc2cc(C(=O)N3CC(CCl)c4c3cc(NC(=O)OCc3ccc([N+](=O)[O-])cc3OCCCO)c3ccccc43)[nH]c2c(OC)c1OC (stereo not drawn) | 58 | 91 | 47 | 91 | 4.57 | 11 | 145 |  | 48 | 191 | 
6 | COc1cc2cc(C(=O)N3CC(CCl)c4c3cc(NC(=O)OCc3ccc([N+](=O)[O-])cc3OCC(O)CO)c3ccccc43)[nH]c2c(OC)c1OC (stereo not drawn) | 40 | 25 | 44 | 13 | 3.38 | 1.75 | 114 |  | 42 | 129 | 
7 | NC(=O)c1cc(N2CC2)c([N+](=O)[O-])cc1[N+](=O)[O-] [TRETAZICAR] | 317 | 51.2 | 710000 | 930 |  | 2090 | 174000 |  |  |  | 1.28
8 | CNc1cc2c(c3ccccc13)C(CCl)CN2C(=O)c1cc2cc(OC)c(OC)c(OC)c2[nH]1 (stereo not drawn) | 0.7 | 1.1 | 0.11 | 0.74 | 2.87 | 1.2 | 0.2 |  | 0.08 | 0.2 | 
9 | COc1cc2cc(C(=O)N3CC(CCl)c4c3cc(NC(=O)OCc3ccc([N+](=O)[O-])cc3)c3ccccc43)[nH]c2c(OC)c1OC (stereo not drawn) | 12 | 33 | 193 | 112 | 4.55 | 10 | 62 |  | 89 | 391 | 
10 | COc1cc([N+](=O)[O-])ccc1COC(=O)Nc1cc2c(c3ccccc13)C(CCl)CN2C(=O)c1cc2cc(OC)c(OC)c(OC)c2[nH]1 (stereo not drawn) | 17 | 47 | 174 | 108 | 4.77 | 6 | 59 |  | 39 | 141 | 
11 | COc1cc2cc(C(=O)N3CC(CCl)c4c3cc(N(C)C(=O)OCc3ccc([N+](=O)[O-])cc3)c3ccccc43)[nH]c2c(OC)c1OC (stereo not drawn) | 10 | 15 | 48 | 27 | 3.98 | 8.4 | 152 |  | 48 | 101 | 
12 | CN(C)CCOc1ccc2[nH]c(C(=O)N3CC(CCl)c4c3cc(N)c3ccccc43)cc2c1 (stereo not drawn) | 1.6 | 1.9 | 1.9 | 0.6 | 2.26 | 1.2 | 13 | 0.53 | 2.6 | 6 | 
13 | COc1cc2cc(C(=O)N3CC(CCl)c4c3cc(NC(=O)OC(C)c3ccc([N+](=O)[O-])cc3)c3ccccc43)[nH]c2c(OC)c1OC (stereo not drawn) | 5.65 | 6.6 | 79 | 11 | 4.9 | 1.67 | 158 |  | 62 | 154 | 
14 | CN(C)CCOc1ccc2[nH]c(C(=O)N3CC(CCl)c4c3cc(NC(=O)OCc3ccc([N+](=O)[O-])cc3)c3ccccc43)cc2c1 (stereo not drawn) | 41 | 20 | 208 | 31 | 4.94 | 4.3 | 770 | 3.24 | 157 | 403 | 
15 | COc1cc2cc(C(=O)N3CC(CCl)c4c3cc(NC(=O)OCc3ccc([N+](=O)[O-])cc3OCCO)c3ccccc43)[nH]c2c(OC)c1OC (stereo not drawn) | 84 | 148 | 107 | 104 | 3.79 | 11 | 224 |  | 63 | 295 | 
16 | COCCOc1cc([N+](=O)[O-])ccc1COC(=O)Nc1cc2c(c3ccccc13)C(CCl)CN2C(=O)c1cc2cc(OC)c(OC)c(OC)c2[nH]1 (stereo not drawn) | 67 | 45 | 33 | 78 | 4.47 | 17 | 106 |  | 31 | 110 | 
17 | COc1cc2cc(C(=O)N3CC(CCl)c4c3cc(N)c3ccccc43)[nH]c2c(OC)c1OC (stereo not drawn) | 0.6 | 0.9 | 0.37 | 2 | 1.87 | 0.9 | 1.1 |  | 0.33 | 1.6 | 
